p97 ATPase inh = inhibitors of human p97 ATPase, primary screen, biochemical | Transitional endoplasmic reticulum ATPase (Homo sapiens), P55072 | recombinant p97 ATPase, Kinase-Glo ATP luminescence, 3 h | inhibition, % at 8 µM | 220,000 tested, 0.42% active; in the data active = inhibition above about 15%;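 also: 0% = DMSO vehicle and 100% = wells lacking enzyme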
DTT redox prof = compounds producing H2O2 with reducing agent – biochemical, NIH compound library profiling, artefact control for MLSCN library redox annotation, primary screen; DTT-dependent redox cycling H2O2, phenol red/HRP absorbance; 100% = 100 µM peroxide control, 0% = buffer; activation, % at 10 µM; 200,000 tested, 0.03% active;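 active = activation of at least 50% relative to the plate's high and low controls in the primary single-dose screen; inactive = activation below 50%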;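 also: compound incubated with DTT at 0.8 mM final as the reducing agent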
PERK inhibitor = block of dimerizer-induced PERK translation repression, primary screen, PERK inhibitor project, CHO PERK-DD cells, SEAP luminescence, HTS | CHO PERK-DD fusion, SEAP luminescence translation reporter | inhibition, % at 5.6 µM | Eukaryotic translation initiation factor 2-alpha kinase 3 (Homo sapiens), Q9NZJ5 | 220,000 tested, 0.17% active;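 active = inhibition above the mean inhibition of all tested compounds plus 3 SD, set separately per screening campaign, cut at about 2.9% in these data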;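 also: PERK kinase domain activated by AP20187 dimerizer at 100 nM; 0% = DMSO with dimerizer and 100% = rapamycin at 8.4 µM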
TNAP inh noacc = human TNAP enzyme inhibitors, primary screen, biochemical, luminescent, no phosphate acceptor, uHTS; Alkaline phosphatase, tissue-nonspecific isozyme (Homo sapiens), P05186; purified TNAP, CDP-star luminescence, 30 min; inhibition, % at 20 µM; 200,000 tested, 0.26% active; AID 1012, 2008;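 active = tissue-nonspecific alkaline phosphatase inhibition above about 50% at 20 µM in the single-dose screen, limit read from the data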;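 also: 0% = DMSO negative control and 100% = EDTA positive control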
Target sequence (P05186 whole entry, looked up): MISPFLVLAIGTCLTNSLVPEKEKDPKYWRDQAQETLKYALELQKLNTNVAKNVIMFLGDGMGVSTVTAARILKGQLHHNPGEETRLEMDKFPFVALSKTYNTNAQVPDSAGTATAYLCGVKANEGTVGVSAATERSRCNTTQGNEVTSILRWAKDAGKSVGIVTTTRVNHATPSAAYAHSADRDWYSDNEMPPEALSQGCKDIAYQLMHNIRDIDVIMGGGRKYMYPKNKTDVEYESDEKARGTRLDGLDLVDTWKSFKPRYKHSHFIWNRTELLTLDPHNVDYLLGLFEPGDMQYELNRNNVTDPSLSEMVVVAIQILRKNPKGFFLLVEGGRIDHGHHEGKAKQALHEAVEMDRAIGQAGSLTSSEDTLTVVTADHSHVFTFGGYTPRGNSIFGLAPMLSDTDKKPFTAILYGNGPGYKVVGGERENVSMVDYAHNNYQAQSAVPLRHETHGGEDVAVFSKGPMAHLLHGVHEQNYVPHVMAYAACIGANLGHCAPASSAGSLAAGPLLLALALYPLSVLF
TNAP inh hiacc = human TNAP enzyme inhibitors, primary screen, biochemical, luminescent, high phosphate acceptor level, uHTS; purified TNAP, CDP-star luminescence, 1 M DEA; inhibition, % at 20 µM; 200,000 tested, 0.03% active; AID 1135, 2008;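 active = over 50% inhibition of tissue-nonspecific alkaline phosphatase at 20 µM in the single-dose screen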;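 also: plate controls were DMSO wells for no effect and EDTA-quenched wells as full inhibition for full effect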
TNAP act hi DEA = TNAP activators at high phosphate acceptor level, primary screen, biochemical, luminescence, uHTS; Alkaline phosphatase, tissue-nonspecific isozyme (Homo sapiens), P05186; activation factor at 20 µM; purified TNAP, CDP-star luminescence, 1 M DEA, 30 min; hits give high values; 0 = EDTA background, 1 = DMSO-only activity; 200,000 tested, under 10 active;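 active = activation factor at least 2 at 20 µM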
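Test system – human TNAP · Doses – 20 µM single point · Incubation – 30 min, room temperature · Signal – luminescent substrate turnover signal · Read-out basis – activation factor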
p97 confirm = p97 ATPase inhibitors, retest, confirmation, biochemical. shares compounds with p97 ATPase inh. recombinant p97 ATPase, Kinase-Glo ATP luminescence. inhibition, % at 8 µM. 760 tested, 44% active;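 active = percent inhibition of p97 ATPase above a set limit, the primary screen's mean plus 3 SD, cut at about 15% in these data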;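 also: 0% = DMSO wells and 100% = wells lacking p97 protein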
* = called active by the depositor; / = no result shown. This is a sample that favours compounds with a hit; in the whole collection about 0.86% have one here.

SMILES	p97 ATPase inh	DTT redox prof	PERK inhibitor	TNAP inh noacc	TNAP inh hiacc	TNAP act hi DEA	p97 confirm
O=C1CC(c2ccc(O)cc2)Oc2cc(O)cc(O)c21 (stereo not given)	6	0	1	-2	1	1	/
Oc1cccc(/C=N/NC(=S)Nc2cccnc2)c1O	18*	/	1	-174	1	1	35*
O=C(N/N=C1\CCS(=O)(=O)c2ccc(F)cc21)c1ccc(O)cc1	8	/	0	/	/	/	/
S=c1[nH]nc(-c2ccc(Cl)cc2)n1/N=C/C=C/c1ccco1	16*	/	1	/	/	/	7
CCOC(=O)CN1C(=N)N(c2nc(NC(C)C)nc(NC(C)C)n2)CC1=O	-2	-1	-1	-9	-3	1	/
Cn1/c(=N/NC(=O)c2ccccc2Br)sc2ccccc21	-3	0	0	-3	6	0.9	/
CCN1CCc2nc3ccccc3c(C(=O)Nc3ccc(C#N)cc3)c2C1	5	-2	0	-5	0	1	/
O=[N+]([O-])c1ccc2[nH]c3nc4ccccc4nc3c2c1	9	/	0	/	/	/	/
S=C(NNc1ccc2ccccc2c1)NC1CCCCC1	0	1	0	-16	2	1	/
COc1cc(NS(=O)(=O)c2ccc(Cl)cc2)c(C(=O)O)cc1OC	6	1	-1	-3	-3	1	/
Cc1cc(SCC(=O)Nc2ccc(O)cc2)n2nc(C)c(-c3ccccc3)c2n1	24*	/	1	/	/	/	8
Cc1c(Br)c(O)c(Br)c2sc(=O)oc12	22*	/	1	/	/	/	7
Cc1ccc(/C=C/C(=O)OCC(=O)NCCN2C(=O)CSC2=O)cc1	1	-1	1	-16	3	1	/
Cc1[nH]n(-c2ccccc2)c(=O)c1C(c1cccc([N+](=O)[O-])c1O)c1c(C)[nH]n(-c2ccccc2)c1=O	24*	0	0	14	12	0.9	6
Cc1nonc1C(=O)N/N=C/c1cccc(O)c1	-30	0	0	-7	2	1	/
Oc1cccc2cc3cccc(O)c3c(O)c12	15*	-1	2	-12	5	1	14
O=C(CCn1c(=S)oc2ccccc21)NC1CCCCCC1	16*	/	2	/	/	/	9
Cc1ccc(C(=O)NC(C#N)=C(Cl)Cl)cc1	22*	0	0	-2	-1	1	21*
Cc1cc(/C=C2\SC(=S)NC2=O)c(C)n1-c1ccc(O)cc1	56*	/	1	/	/	/	8
N#C/C(=C(/O)CCl)c1nc2ccccc2[nH]1	38*	-1	1	-17	-1	1	30*
Cc1c(NS(=O)(=O)c2ccc(C(=O)NCc3ccccc3)cc2)c(=O)n(-c2ccccc2)n1C	-3	0	-1	-6	0	1	/
O=C(Nc1ccccc1)C1CC2CCCC(C1)C2=O (stereo not given)	17*	2	1	-10	-8	1.1	6
COc1ccc(N2CCN(CC(=O)c3c(C)n(C)c4ccc(OC)cc34)CC2)cc1	27*	/	0	/	/	/	34*
COc1ccc(/C=N/NC(=O)c2ccc(=O)n(C)c2)cc1OC	-1	-1	0	-6	3	1	/
O=C(CCl)Nc1ccccc1C(=O)NCc1ccccc1	18*	-2	0	-2	-5	1.1	16*
SMILES	p97 ATPase inh	DTT redox prof	PERK inhibitor	TNAP inh noacc	TNAP inh hiacc	TNAP act hi DEA	p97 confirm
COc1ccc(C)cc1S(=O)(=O)Nc1ccc(F)cc1	5	-4	0	-8	-2	1	/
N#CC1=C2SCN(c3ccccc3)CN2C(=O)CC1c1c(Cl)cccc1Cl (stereo not given)	17*	-1	1	-18	-7	1.1	4
CCc1cccc(C)c1NC(=S)N(CCN(C)C)C(C)c1ccco1 (stereo not given)	4	/	1	/	/	/	/
Cn1cccc1CC(=O)N/N=C/c1ccco1	17*	/	1	/	/	/	12
Cc1ccc(CCN2CC(C(=O)NCCCN3CCCCCC3)CC2=O)cc1 (stereo not given)	21*	0	0	-12	0	1	5
Oc1ccc(N=Cc2ccc(O)c(O)c2)cc1	21*	0	-1	21	21	0.8	13
COc1cccc(C(=O)NCc2ccc3c(c2)cc(C)n3C)c1	20*	-9	0	-27	-3	1	8
COc1ccc(OCCSCc2nnc(NC(=O)Nc3ccc(Cl)cc3)s2)cc1	-4	0	0	-15	-1	1	/
COc1cc(OC)c2c(c1O)OC(c1ccccc1)CC2=O (stereo not given)	8	-2	2	11	-5	1.1	/
Cc1ccc(NC(=O)Cn2cccc2)c(C)c1	-3	0	0	-5	-3	1	/
C=CCNC(=S)NNC(=O)c1ccc(Br)cc1	4	2	0	-104	-3	1	/
CN(C)S(=O)(=O)c1cccc(NC(=O)c2cc(-c3cccs3)nn2-c2ccccc2)c1	26*	0	-1	-14	-7	1.1	5
Nc1ccc(Sc2cc(Cl)nc(N)n2)cc1	-2	1	0	-3	-2	1	/
COc1ccc(N2C(=O)C3C(c4ccc(OC)cc4O)NC(Cc4ccccc4)(C(=O)O)C3C2=O)cc1 (stereo not given)	18*	0	0	-47	-7	1.1	7
Cc1ccc(S(=O)(=O)Oc2ccc(/C=N/NC(=O)c3cccnc3)cc2)cc1	2	-2	1	-5	-4	1	/
CC(=O)C1=C(C)OC2(O)c3ccccc3C(=O)C12O (stereo not given)	20*	/	1	/	/	/	8
Cc1[nH][nH]c(=O)c1C(c1c(C)[nH][nH]c1=O)c1cn(Cc2ccccc2Cl)c2ccccc12	20*	1	0	-25	21	0.8	20*

Screening data as filed in PubChem.
